In ChEMBL document CHEMBL1155504, “Synthesis of 4-[(diethylamino)methyl]-phenol derivatives as novel cholinesterase inhibitors with selectivity towards butyrylcholinesterase” (Bioorg Med Chem Lett, 2010):
Activity calls are given as the source filed them. No cut-off for these calls is given here.

Assays:
Acetylcholinesterase = Acetylcholinesterase (Electrophorus electricus, UniProt O42275); assay: Inhibition of electric eel AChE after 15 mins by Ellman's method
Cholinesterase = Cholinesterase (Equus caballus, UniProt P81908); assay: Inhibition of horse serum BChE after 15 mins by Ellman's method
[1] = Selectivity ratio of IC50 for electric eel AChE to IC50 for horse serum BChE
How it was run: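 Ellman assay for each enzyme: enzyme, DTNB and test compound in 0.1 M potassium phosphate buffer, pH 8.0, pre-incubated 15 min at 37 °C. Started with ATC (AChE) or BTC (BChE) and read at 412 nm for 1 min. Five compound concentrations, each in triplicate; DMSO reference, enzyme-free blank. Ratio taken from the two IC50 values.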

[2] = target: Cholinesterase (Equus caballus) (UniProt P81908); assay: Mixed-type inhibition of horse serum BChE at 10 to 20 nM by Lineweaver-Burke plot analysis
How it was run: (§1)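 Ellman assay: enzyme, DTNB and inhibitor in 0.1 M potassium phosphate buffer, pH 8.0, pre-incubated 15 min at 37 °C. Reaction started with butyrylthiocholine at 100–500 (unit unclear) and followed by absorbance at 412 nm. Inhibitor absent or at two levels. Inhibition type assigned from Lineweaver–Burk plots (1/V versus 1/[S]).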

[3] = target: Acetylcholinesterase (Electrophorus electricus) (UniProt O42275); assay: Mixed-type inhibition of electric eel AChE at 50 to 100 nM by Lineweaver-Burke plot analysis
How it was run: as §1, with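 “acetylthiocholine” for “butyrylthiocholine”, “100–400” for “100–500”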

Chain of Cholinesterase (P81908 whole entry): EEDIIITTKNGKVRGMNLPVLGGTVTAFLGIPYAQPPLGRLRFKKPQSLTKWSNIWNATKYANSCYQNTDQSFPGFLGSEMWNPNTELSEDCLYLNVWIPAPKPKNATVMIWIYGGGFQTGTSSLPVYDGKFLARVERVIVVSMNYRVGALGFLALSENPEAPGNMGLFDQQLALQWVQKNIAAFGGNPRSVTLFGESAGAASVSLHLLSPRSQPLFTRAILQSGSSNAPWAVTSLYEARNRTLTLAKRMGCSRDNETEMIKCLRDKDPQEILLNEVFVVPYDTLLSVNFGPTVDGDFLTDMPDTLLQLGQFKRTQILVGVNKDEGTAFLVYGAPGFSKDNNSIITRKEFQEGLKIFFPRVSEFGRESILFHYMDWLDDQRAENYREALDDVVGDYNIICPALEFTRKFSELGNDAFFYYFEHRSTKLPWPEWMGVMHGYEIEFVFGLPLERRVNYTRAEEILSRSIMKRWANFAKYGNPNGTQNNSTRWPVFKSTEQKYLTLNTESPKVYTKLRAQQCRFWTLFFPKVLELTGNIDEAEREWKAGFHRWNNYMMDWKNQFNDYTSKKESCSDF
Chain of Acetylcholinesterase (O42275 whole entry): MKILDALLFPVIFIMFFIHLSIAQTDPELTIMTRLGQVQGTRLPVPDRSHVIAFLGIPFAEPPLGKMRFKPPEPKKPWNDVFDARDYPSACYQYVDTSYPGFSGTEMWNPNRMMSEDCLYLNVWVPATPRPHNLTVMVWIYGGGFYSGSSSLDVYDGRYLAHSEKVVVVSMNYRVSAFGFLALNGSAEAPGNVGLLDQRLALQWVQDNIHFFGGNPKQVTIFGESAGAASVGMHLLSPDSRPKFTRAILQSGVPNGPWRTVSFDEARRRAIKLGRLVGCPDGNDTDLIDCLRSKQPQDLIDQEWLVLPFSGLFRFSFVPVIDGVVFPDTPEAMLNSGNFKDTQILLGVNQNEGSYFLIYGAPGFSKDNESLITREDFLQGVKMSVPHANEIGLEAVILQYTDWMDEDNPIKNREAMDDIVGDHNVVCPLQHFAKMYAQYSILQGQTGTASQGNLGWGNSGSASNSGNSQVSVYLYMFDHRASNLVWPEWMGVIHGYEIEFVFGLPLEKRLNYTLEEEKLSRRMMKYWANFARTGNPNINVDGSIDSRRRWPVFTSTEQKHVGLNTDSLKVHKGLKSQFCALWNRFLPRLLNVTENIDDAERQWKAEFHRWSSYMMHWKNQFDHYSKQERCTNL
Chain of Acetylcholinesterase (Electrophorus electricus) (O42275 24-633 limits assumed): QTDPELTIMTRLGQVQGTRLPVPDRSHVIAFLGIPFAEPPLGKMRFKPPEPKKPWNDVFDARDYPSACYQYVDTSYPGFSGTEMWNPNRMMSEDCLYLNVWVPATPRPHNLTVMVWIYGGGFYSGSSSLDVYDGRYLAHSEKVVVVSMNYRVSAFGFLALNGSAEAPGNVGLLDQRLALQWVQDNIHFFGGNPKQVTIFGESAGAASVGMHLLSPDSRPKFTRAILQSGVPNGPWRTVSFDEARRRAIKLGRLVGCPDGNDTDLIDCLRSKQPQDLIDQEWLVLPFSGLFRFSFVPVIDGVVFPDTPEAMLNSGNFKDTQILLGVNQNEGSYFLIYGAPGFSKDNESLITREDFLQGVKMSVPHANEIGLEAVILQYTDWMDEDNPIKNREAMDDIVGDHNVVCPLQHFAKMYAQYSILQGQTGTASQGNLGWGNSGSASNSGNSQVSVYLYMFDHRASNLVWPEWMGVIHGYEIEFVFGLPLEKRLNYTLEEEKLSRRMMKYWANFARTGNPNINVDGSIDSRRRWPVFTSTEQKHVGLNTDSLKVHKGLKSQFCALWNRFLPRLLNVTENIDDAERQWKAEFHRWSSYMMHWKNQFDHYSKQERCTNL
Chain of Cholinesterase (Equus caballus) (P81908 whole entry): as the sequence (P81908 whole entry) above

CCN(CC)Cc1ccc(OCCCCCCCCCCN2CCCCC2)cc1
IC50 (Acetylcholinesterase): 600 nM | IC50 (Cholinesterase): 78 nM | Ratio IC50 [1]: 7.66

CCN(CC)CCCCCCOc1ccc(CN(CC)CC)cc1
IC50 (Acetylcholinesterase): 960 nM | IC50 (Cholinesterase): 1660 nM | Ratio IC50 [1]: 0.58

CCN(CC)Cc1ccc(OCCN2CCCCC2)cc1
IC50 (Acetylcholinesterase): 13700 nM | IC50 (Cholinesterase): 10100 nM | Ratio IC50 [1]: 1.35

CCCCN(CCCC)CCCCOc1ccc(CN(CC)CC)cc1
IC50 (Acetylcholinesterase): 10300 nM | IC50 (Cholinesterase): 2520 nM | Ratio IC50 [1]: 4.01

CCN(CC)Cc1ccc(OCCCCCCCCN2CCN(C)CC2)cc1
IC50 (Acetylcholinesterase): 210 nM | IC50 (Cholinesterase): 11 nM | Ratio IC50 [1]: 18.6

CCN(CC)Cc1ccc(OCCCCN2CCCCC2)cc1
IC50 (Acetylcholinesterase): 6740 nM | IC50 (Cholinesterase): 710 nM | Ratio IC50 [1]: 9.4

CCN(CC)Cc1ccc(OCCCCCN2CCCC2)cc1
IC50 (Acetylcholinesterase): 500 nM | IC50 (Cholinesterase): 1540 nM | Ratio IC50 [1]: 0.32

CCCN(CCC)CCCCCOc1ccc(CN(CC)CC)cc1
IC50 (Acetylcholinesterase): 5590 nM | IC50 (Cholinesterase): 1780 nM | Ratio IC50 [1]: 3.13

CCN(CC)CCCCCCCCCCOc1ccc(CN(CC)CC)cc1
IC50 (Acetylcholinesterase): 310 nM | IC50 (Cholinesterase): 27 nM | Ratio IC50 [1]: 11.3

CCN(CC)Cc1ccc(OCCCCN2CCN(C)CC2)cc1
IC50 (Acetylcholinesterase): 5580 nM | IC50 (Cholinesterase): 9730 nM | Ratio IC50 [1]: 0.57

CCN(CC)CCCCOc1ccc(CN(CC)CC)cc1
IC50 (Acetylcholinesterase): 10600 nM | IC50 (Cholinesterase): 2740 nM | Ratio IC50 [1]: 3.87

CCN(CC)Cc1ccc(OCCCCCCN2CCCC2)cc1
IC50 (Acetylcholinesterase): 440 nM | IC50 (Cholinesterase): 1280 nM | Ratio IC50 [1]: 0.34

CCN(CC)Cc1ccc(OCCCCCN2CCN(C)CC2)cc1
IC50 (Acetylcholinesterase): 2480 nM | IC50 (Cholinesterase): 9350 nM | Ratio IC50 [1]: 0.27

CCN(CC)Cc1ccc(OCCCCCCCCN2CCCC2)cc1
IC50 (Acetylcholinesterase): 84 nM | IC50 (Cholinesterase): 15 nM | Ratio IC50 [1]: 5.42

CCCN(CCC)CCCCCCOc1ccc(CN(CC)CC)cc1
IC50 (Acetylcholinesterase): 2160 nM | IC50 (Cholinesterase): 1340 nM | Ratio IC50 [1]: 1.61

CCN(CC)Cc1ccc(OCCCCCCN2CCN(C)CC2)cc1
IC50 (Acetylcholinesterase): 1820 nM | IC50 (Cholinesterase): 3760 nM | Ratio IC50 [1]: 0.48

CCN(CC)Cc1ccc(OCCCCCCN2CCCCC2)cc1
IC50 (Acetylcholinesterase): 890 nM | IC50 (Cholinesterase): 1370 nM | Ratio IC50 [1]: 0.65

CCN(CC)CCCCCOc1ccc(CN(CC)CC)cc1
IC50 (Acetylcholinesterase): 8370 nM | IC50 (Cholinesterase): 4420 nM | Ratio IC50 [1]: 1.89

CCCN(CCC)CCCCOc1ccc(CN(CC)CC)cc1
IC50 (Acetylcholinesterase): 13700 nM | IC50 (Cholinesterase): 11700 nM | Ratio IC50 [1]: 1.17

CCN1CCN(CCCCCOc2ccc(CN(CC)CC)cc2)CC1
IC50 (Acetylcholinesterase): 1760 nM | IC50 (Cholinesterase): 3080 nM | Ratio IC50 [1]: 0.57

CCCCN(CCCC)CCCCCCCCOc1ccc(CN(CC)CC)cc1
IC50 (Acetylcholinesterase): 140 nM | IC50 (Cholinesterase): 17 nM | Ratio IC50 [1]: 8.45

CCCCN(CCCC)CCCCCOc1ccc(CN(CC)CC)cc1
IC50 (Acetylcholinesterase): 2460 nM | IC50 (Cholinesterase): 1900 nM | Ratio IC50 [1]: 1.29

CCCCN(CCCC)CCCCCCCCCCOc1ccc(CN(CC)CC)cc1
IC50 (Acetylcholinesterase): 260 nM | IC50 (Cholinesterase): 15 nM | Ratio IC50 [1]: 16.5

CCN(CC)Cc1ccc(OCCCCCN2CCCCC2)cc1
IC50 (Acetylcholinesterase): 4310 nM | IC50 (Cholinesterase): 670 nM | Ratio IC50 [1]: 6.44

CCN(CC)Cc1ccc(OCCCCCCCCCCN2CCN(C)CC2)cc1
IC50 (Acetylcholinesterase): 540 nM | IC50 (Cholinesterase): 33 nM | Ratio IC50 [1]: 16.5

CCN(CC)Cc1ccc(OCCCCCCCCCCN2CCCC2)cc1
IC50 (Acetylcholinesterase): 300 nM | IC50 (Cholinesterase): 68 nM | Ratio IC50 [1]: 4.41

CCN(CC)Cc1ccc(OCCN2CCN(C)CC2)cc1
IC50 (Acetylcholinesterase): 11500 nM | IC50 (Cholinesterase): 20300 nM | Ratio IC50 [1]: 0.56

CCN1CCN(CCCCCCCCCCOc2ccc(CN(CC)CC)cc2)CC1
IC50 (Acetylcholinesterase): 580 nM | IC50 (Cholinesterase): 190 nM | Ratio IC50 [1]: 3.1

CCCCN(CCCC)CCCCCCOc1ccc(CN(CC)CC)cc1
IC50 (Acetylcholinesterase): 670 nM | IC50 (Cholinesterase): 230 nM | Ratio IC50 [1]: 2.92

CCCN(CCC)CCCCCCCCOc1ccc(CN(CC)CC)cc1
IC50 (Acetylcholinesterase): 170 nM | IC50 (Cholinesterase): 9.1 nM | Ratio IC50 [1]: 18.8

CCN(CC)Cc1ccc(OCCCCCCCCN2CCCCC2)cc1
IC50 (Acetylcholinesterase): 92 nM | IC50 (Cholinesterase): 7.3 nM | Activity [2]: Active | Ratio IC50 [1]: 12.5 | inhibition [3]: Active

CCN(CC)CCCCCCCCOc1ccc(CN(CC)CC)cc1
IC50 (Acetylcholinesterase): 140 nM | IC50 (Cholinesterase): 48 nM | Ratio IC50 [1]: 2.99

CCN1CCN(CCCCCCCCOc2ccc(CN(CC)CC)cc2)CC1
IC50 (Acetylcholinesterase): 77 nM | IC50 (Cholinesterase): 14 nM | Ratio IC50 [1]: 5.38

CCN1CCN(CCCCCCOc2ccc(CN(CC)CC)cc2)CC1
IC50 (Acetylcholinesterase): 1620 nM | IC50 (Cholinesterase): 2200 nM | Ratio IC50 [1]: 0.74

CCN(CC)Cc1ccc(OCCCCN2CCCC2)cc1
IC50 (Acetylcholinesterase): 3420 nM | IC50 (Cholinesterase): 1400 nM | Ratio IC50 [1]: 2.44

CCCN(CCC)CCCCCCCCCCOc1ccc(CN(CC)CC)cc1
IC50 (Acetylcholinesterase): 340 nM | IC50 (Cholinesterase): 26 nM | Ratio IC50 [1]: 13.1
